Measured values from ChEMBL document CHEMBL3124827, “Design and synthesis of 2-styryl of 5-Nitroimidazole derivatives and antimicrobial activities as FabH inhibitors” (Eur J Med Chem, 2014).
≈ marks a conversion by molar mass, not a printed value.

Tests used:
[1] = Inhibition of Escherichia coli FabH expressed in Escherichia coli BL21 (DE3) after 25 mins
Method in brief: (§1)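 His-tagged FabH purified by Ni-NTA (IPTG 0.5 mM induction in kanamycin LB), stored at 2 mg/mL. 20 µL reaction: 20 mM Na2HPO4 pH 7.0, 0.5 mM DTT, 0.25 mM MgCl2, 2.5 µM holo-ACP, 1 nM FabH; after 1 min, 25 µM acetyl-CoA, 0.5 mM NADH, 0.5 mM NADPH added for 25 min; 3H incorporation by liquid scintillation; inhibitors from DMSO stock, final DMSO ≤2%; IC50 determined.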

Pseudomonas aeruginosa = assay: Antibacterial activity against Pseudomonas aeruginosa after 12 hrs by MTT assay; format: functional, organism-based
Method in brief: (§2)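 MTT broth-dilution assay; drug-containing medium added to final concentrations of 320, 160, 40, 10, 2.5 and 0.25 µg/mL, each in triplicate. After 12 h, 25 µL of 5 mg/mL MTT in PBS added; after 4 h medium discarded, formazan dissolved in 150 µL DMSO with 10 min shaking, absorbance read at 490 nm; 50% inhibitory concentration reported.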

Bacillus subtilis = assay: Antibacterial activity against Bacillus subtilis after 12 hrs by MTT assay; format: functional, organism-based; method in brief: as §2
[2] = Cytotoxicity against human macrophages assessed as change in morphology at 0.25 to 160 ug/ml after 24 hrs using Giemsa staining by phase contrast microscopic analysis; format: cell-based; conditions: macrophage
Method in brief: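 Confluent cells (100 µL stock suspension) grown to 90% confluency, medium replaced with serum-free DMEM, then exposed 24 h to 0.25 or 160 µg/mL test compound; cell morphology compared with untreated control after Giemsa staining under phase contrast microscopy.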

Escherichia coli = assay: Antibacterial activity against Escherichia coli after 12 hrs by MTT assay; format: functional, organism-based; method in brief: as §2
Bacillus thuringiensis = assay: Antibacterial activity against Bacillus thuringiensis after 12 hrs by MTT assay; format: functional, organism-based; method in brief: as §2
[3] = Cytotoxicity against human macrophages up to 160 ug/ml after 24 hrs by MTT assay; format: cell-based; conditions: macrophage
Method in brief: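 Cells grown to 90% confluency, switched to serum-free DMEM, exposed to various concentrations for 24 h; viability by MTT, read spectrophotometrically as absorbance difference 570 minus 630 nm.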

[4] = Inhibition of Pseudomonas aeruginosa FabH after 25 mins; method in brief: as §1

SMILES | IC50 [1] [µM] | IC50 (Pseudomonas aeruginosa) [µg/mL] | IC50 (Bacillus subtilis) [µg/mL] | Activity [2] | IC50 (Escherichia coli) [µg/mL] | IC50 (Bacillus thuringiensis) [µg/mL] | Activity [3] | IC50 [4] [µM]
O=[N+]([O-])c1cnc(/C=C/c2ccc(OCc3ccccc3)cc2)n1CCO | 3.4 | 14.5 (≈ 39.7 µM) | 6.3 (≈ 17.2 µM) | Non-toxic | 34.3 (≈ 93.9 µM) | 9.8 (≈ 26.8 µM) | Non-toxic | 7.9
O=[N+]([O-])c1cnc(/C=C/c2ccccc2Cl)n1CCO | 6.5 | 17.8 (≈ 60.6 µM) | 2.9 (≈ 9.87 µM) |  | 175 (≈ 595 µM) | 37.8 (≈ 129 µM) |  | 29.2
Cc1ccc(/C=C/c2ncc([N+](=O)[O-])n2CCO)cc1 |  | 2.9 (≈ 10.6 µM) | 42.6 (≈ 156 µM) |  | 145 (≈ 530 µM) | 28.6 (≈ 105 µM) |  | 
CC(C)(S)[C@@H](N)C(=O)O [PENICILLAMINE] |  | 5.8 (≈ 38.9 µM) | 6.3 (≈ 42.2 µM) |  | 42.3 (≈ 283 µM) | 6.3 (≈ 42.2 µM) |  | 
NC[C@H]1O[C@H](O[C@H]2[C@H](O)[C@@H](O[C@H]3O[C@H](CO)[C@@H](O)[C@H](N)[C@H]3O)[C@H](N)C[C@@H]2N)[C@H](O)[C@@H](O)[C@@H]1O [KANAMYCIN] | 3.1 |  |  |  |  |  |  | 6.7
COc1ccccc1/C=C/c1ncc([N+](=O)[O-])n1CCO |  | 20.4 (≈ 70.5 µM) | 19.8 (≈ 68.4 µM) |  | 188 (≈ 649 µM) | 37.3 (≈ 129 µM) |  | 
CN(C)c1ccc(/C=C/c2ncc([N+](=O)[O-])n2CCO)cc1 | 10.2 | 121 (≈ 400 µM) | 17.2 (≈ 56.9 µM) |  | 88 (≈ 291 µM) | 7.2 (≈ 23.8 µM) |  | 25.6
O=[N+]([O-])c1cnc(/C=C/c2ccc(Cl)cc2Cl)n1CCO |  | 39.3 (≈ 120 µM) | 57.1 (≈ 174 µM) |  | > 200 | 36.7 (≈ 112 µM) |  | 
O=[N+]([O-])c1ccc(/C=C/c2ncc([N+](=O)[O-])n2CCO)cc1 | 2.1 | 15.5 (≈ 50.9 µM) | 9 (≈ 29.6 µM) | Non-toxic | 36.4 (≈ 120 µM) | 13.9 (≈ 45.7 µM) | Non-toxic | 12.4
O=[N+]([O-])c1cnc(/C=C/c2ccc(Br)cc2)n1CCO |  | 32.2 (≈ 95.2 µM) | 114 (≈ 336 µM) |  | 119 (≈ 353 µM) | 19.2 (≈ 56.8 µM) |  | 
O=[N+]([O-])c1cnc(/C=C/c2cccc(Cl)c2)n1CCO |  | 14.7 (≈ 50 µM) | 40.7 (≈ 139 µM) |  | 119 (≈ 406 µM) | 25.7 (≈ 87.5 µM) |  | 
O=[N+]([O-])c1cnc(/C=C/c2ccc(Cl)cc2)n1CCO |  | 48.3 (≈ 164 µM) | 32.8 (≈ 112 µM) |  | > 200 | 32.1 (≈ 109 µM) |  | 
O=[N+]([O-])c1ccccc1/C=C/c1ncc([N+](=O)[O-])n1CCO |  | 12.8 (≈ 42.1 µM) | 11.8 (≈ 38.8 µM) |  | 157 (≈ 517 µM) | 5.8 (≈ 19.1 µM) |  | 
O=[N+]([O-])c1cnc(/C=C/c2ccccc2)n1CCO |  | 12.4 (≈ 47.8 µM) | 49.3 (≈ 190 µM) |  | > 200 | 49.5 (≈ 191 µM) |  | 
O=[N+]([O-])c1cnc(/C=C/c2c(F)cccc2Cl)n1CCO |  | 38.1 (≈ 122 µM) | 19.6 (≈ 62.9 µM) |  | 82.1 (≈ 263 µM) | 25.3 (≈ 81.2 µM) |  | 
O=[N+]([O-])c1cnc(/C=C/c2cccc(Br)c2)n1CCO |  | 43.6 (≈ 129 µM) | 24.4 (≈ 72.2 µM) |  | 116 (≈ 342 µM) | 23.4 (≈ 69.2 µM) |  | 
O=[N+]([O-])c1cnc(/C=C/c2cccc(F)c2)n1CCO |  | 16.8 (≈ 60.6 µM) | 36.6 (≈ 132 µM) |  | 114 (≈ 412 µM) | 55.1 (≈ 199 µM) |  | 
COc1ccc(/C=C/c2ncc([N+](=O)[O-])n2CCO)cc1 |  | 30.2 (≈ 104 µM) | 146 (≈ 506 µM) |  | 89.1 (≈ 308 µM) | 67.4 (≈ 233 µM) |  | 
O=[N+]([O-])c1cnc(/C=C/c2ccc(F)cc2)n1CCO | 16.5 | 1.7 (≈ 6.13 µM) | 8.8 (≈ 31.7 µM) |  | 57.2 (≈ 206 µM) | 12.5 (≈ 45.1 µM) |  | 22.5
CCOC(OCC)c1ccc(/C=C/c2ncc([N+](=O)[O-])n2CCO)cc1 | 4.2 | 70.3 (≈ 195 µM) | 17.9 (≈ 49.5 µM) |  | 59.2 (≈ 164 µM) | 5.9 (≈ 16.3 µM) |  | 15.9
O=[N+]([O-])c1cccc(/C=C/c2ncc([N+](=O)[O-])n2CCO)c1 |  | 74.6 (≈ 245 µM) | 53.1 (≈ 175 µM) |  | > 200 | 7 (≈ 23 µM) |  | 
COc1cccc(/C=C/c2ncc([N+](=O)[O-])n2CCO)c1 |  | 46.1 (≈ 159 µM) | 26.2 (≈ 90.6 µM) |  | > 200 | 12.1 (≈ 41.8 µM) |  | 
O=[N+]([O-])c1cnc(/C=C/c2cccc3ccccc23)n1CCO |  | 13.1 (≈ 42.4 µM) | 13.6 (≈ 44 µM) |  | 153 (≈ 496 µM) | 8.6 (≈ 27.8 µM) |  | 
O=[N+]([O-])c1cnc(/C=C/c2ccccc2F)n1CCO | 4.4 | 6.8 (≈ 24.5 µM) | 61.5 (≈ 222 µM) |  | > 200 | 29.9 (≈ 108 µM) |  | 19.2
O=[N+]([O-])c1cnc(/C=C/c2ccccc2Br)n1CCO |  | 7.6 (≈ 22.5 µM) | 27.9 (≈ 82.5 µM) |  | > 200 | 9.3 (≈ 27.5 µM) |  | 
O=[N+]([O-])c1cnc(/C=C/c2ccc3ccccc3c2)n1CCO | 11 | 19.8 (≈ 64 µM) | 3.6 (≈ 11.6 µM) |  | > 200 | 11.9 (≈ 38.5 µM) |  | 10.2
